{
  "source": "ChEMBL document CHEMBL4257496",
  "about": "“Discovery and biological evaluation of N5-substituted 6,7-dioxo-6,7-dihydropteridine derivatives as potent Bruton's tyrosine kinase inhibitors” (Medchemcomm, 2018)",
  "key": {"[1]": {"molecular_target": "T1, Tyrosine-protein kinase BTK (Homo sapiens, UniProt Q06187)", "T1 sequence (Q06187 whole entry)": "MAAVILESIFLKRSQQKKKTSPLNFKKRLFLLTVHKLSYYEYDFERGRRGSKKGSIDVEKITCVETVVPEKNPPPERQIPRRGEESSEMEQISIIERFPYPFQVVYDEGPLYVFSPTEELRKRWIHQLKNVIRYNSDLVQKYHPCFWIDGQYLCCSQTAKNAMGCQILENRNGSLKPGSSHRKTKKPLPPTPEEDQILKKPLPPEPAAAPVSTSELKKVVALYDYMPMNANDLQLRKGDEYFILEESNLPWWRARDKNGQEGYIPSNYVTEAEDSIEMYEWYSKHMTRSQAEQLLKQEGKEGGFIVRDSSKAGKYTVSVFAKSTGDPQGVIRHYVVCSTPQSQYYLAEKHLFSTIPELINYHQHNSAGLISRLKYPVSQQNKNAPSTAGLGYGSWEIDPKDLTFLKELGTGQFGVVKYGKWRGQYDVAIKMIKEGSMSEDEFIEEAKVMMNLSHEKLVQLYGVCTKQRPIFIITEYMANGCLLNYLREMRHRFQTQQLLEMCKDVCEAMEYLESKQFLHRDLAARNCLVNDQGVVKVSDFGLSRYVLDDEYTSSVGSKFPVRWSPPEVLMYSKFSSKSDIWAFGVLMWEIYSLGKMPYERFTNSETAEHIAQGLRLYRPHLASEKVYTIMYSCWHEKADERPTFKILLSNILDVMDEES", "assay": "Inhibition of recombinant human full-length N-terminal His6-tagged BTK expressed in baculovirus infected Sf21insect cells using poly (4:1 Glu, Tyr) as substrate measured after 1 hr by ELISA"}, "Ramos": {"system": "Ramos", "assay": "Antiproliferative activity against human Ramos cells after 72 hrs by MTT assay", "type": "functional, cell-based", "method_in_brief": "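Ramos Burkitt's lymphoma cells (RPMI-1640 with 10% FBS, 37 °C, 5% CO2) were seeded and grown 2 h, then exposed to a range of concentrations in PBS, each in triplicate, for 72 h. MTT was added for 4 h at 37 °C, followed by SDS lysis buffer, and absorbance was read at 570 nm. Inhibition rate = [1 – (A treated/A control)] × 100%. Values are means ± SD of at least two independent determinations.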"}, "[2]": {"molecular_target": "T1, Tyrosine-protein kinase BTK", "assay": "Inhibition of anti-IgM-stimulated BTK activation in human Ramos cells assessed as reduction in PLCgamma2 phosphorylation at Y759 residue at 5 nM preincubated for 1.5 hrs followed by anti-IgM stimulation and measured after 15 mins by Western blot analysis", "type": "cell-based", "method_in_brief": "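Ramos cells were serum-starved 2 h and treated with compound for 1.5 h. They were then stimulated with anti-IgM (2.5 μg mL–1) for 15 min. Cells were lysed by boiling 30 min in Tris-HCl pH 6.8/DTT/SDS buffer and analysed by western blot. Blots were probed for BTK, p-BTK (Tyr223), PLCγ2 and p-PLCγ2, with β-actin or α-tubulin as loading controls.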"}, "[3]": {"molecular_target": "T1, Tyrosine-protein kinase BTK", "assay": "Inhibition of anti-IgM-induced BTK phosphorylation at Y223 residue in human Ramos cells at 5 nM preincubated for 1.5 hrs followed by anti-IgM stimulation and measured after 15 mins by Western blot analysis"}, "[4]": {"molecular_target": "Epidermal growth factor receptor (Homo sapiens) (UniProt P00533)", "sequence (P00533 whole entry)": "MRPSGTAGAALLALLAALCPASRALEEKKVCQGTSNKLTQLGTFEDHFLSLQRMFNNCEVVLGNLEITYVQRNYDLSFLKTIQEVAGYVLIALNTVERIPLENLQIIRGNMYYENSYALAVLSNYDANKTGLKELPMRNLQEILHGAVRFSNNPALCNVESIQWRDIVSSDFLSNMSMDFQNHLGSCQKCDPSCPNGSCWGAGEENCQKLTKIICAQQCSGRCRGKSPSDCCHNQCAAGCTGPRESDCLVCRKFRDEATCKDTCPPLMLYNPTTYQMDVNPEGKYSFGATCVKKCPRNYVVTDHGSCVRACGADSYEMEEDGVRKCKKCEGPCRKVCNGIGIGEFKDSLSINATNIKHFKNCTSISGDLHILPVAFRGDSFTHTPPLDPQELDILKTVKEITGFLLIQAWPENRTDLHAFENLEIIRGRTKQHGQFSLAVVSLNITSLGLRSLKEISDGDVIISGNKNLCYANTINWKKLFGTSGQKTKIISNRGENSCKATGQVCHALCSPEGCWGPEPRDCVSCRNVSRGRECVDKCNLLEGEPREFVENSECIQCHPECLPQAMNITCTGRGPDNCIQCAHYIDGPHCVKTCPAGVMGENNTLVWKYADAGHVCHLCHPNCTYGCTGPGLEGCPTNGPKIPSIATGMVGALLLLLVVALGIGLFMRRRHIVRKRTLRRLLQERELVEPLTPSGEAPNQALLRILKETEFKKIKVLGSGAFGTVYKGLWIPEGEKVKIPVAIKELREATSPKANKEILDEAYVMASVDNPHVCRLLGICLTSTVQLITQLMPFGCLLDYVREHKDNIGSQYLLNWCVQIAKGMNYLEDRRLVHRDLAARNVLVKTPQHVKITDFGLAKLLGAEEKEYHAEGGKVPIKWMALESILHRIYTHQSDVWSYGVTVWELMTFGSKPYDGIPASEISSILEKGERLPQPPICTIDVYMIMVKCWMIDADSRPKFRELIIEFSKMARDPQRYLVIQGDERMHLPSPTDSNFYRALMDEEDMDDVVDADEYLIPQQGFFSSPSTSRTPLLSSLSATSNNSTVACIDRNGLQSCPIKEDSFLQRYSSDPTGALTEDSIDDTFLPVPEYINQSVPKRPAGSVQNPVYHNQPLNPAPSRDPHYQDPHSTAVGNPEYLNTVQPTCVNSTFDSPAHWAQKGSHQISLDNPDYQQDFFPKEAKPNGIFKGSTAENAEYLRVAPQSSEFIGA", "assay": "Inhibition of EGFR (unknown origin) at 100 nM using poly (4:1 Glu, Tyr) as substrate measured after 1 hr by ELISA", "method_in_brief": "(§1)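 ELISA kinase assay. Poly(Glu,Tyr)4:1 substrate was precoated at 20 μg mL–1. Active kinase was incubated with compound in 50 mM HEPES pH 7.4, 20 mM MgCl2, 0.1 mM MnCl2, 0.2 mM Na3VO4, 1 mM DTT and 5 μM ATP at 37 °C for 1 h. Phosphotyrosine was detected with anti-phosphotyrosine PY99 and an HRP secondary antibody, developed with OPD, and absorbance was read at 492 nm.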"}, "[5]": {"molecular_target": "Receptor tyrosine-protein kinase erbB-4 (Homo sapiens) (UniProt Q15303)", "sequence (Q15303 whole entry)": "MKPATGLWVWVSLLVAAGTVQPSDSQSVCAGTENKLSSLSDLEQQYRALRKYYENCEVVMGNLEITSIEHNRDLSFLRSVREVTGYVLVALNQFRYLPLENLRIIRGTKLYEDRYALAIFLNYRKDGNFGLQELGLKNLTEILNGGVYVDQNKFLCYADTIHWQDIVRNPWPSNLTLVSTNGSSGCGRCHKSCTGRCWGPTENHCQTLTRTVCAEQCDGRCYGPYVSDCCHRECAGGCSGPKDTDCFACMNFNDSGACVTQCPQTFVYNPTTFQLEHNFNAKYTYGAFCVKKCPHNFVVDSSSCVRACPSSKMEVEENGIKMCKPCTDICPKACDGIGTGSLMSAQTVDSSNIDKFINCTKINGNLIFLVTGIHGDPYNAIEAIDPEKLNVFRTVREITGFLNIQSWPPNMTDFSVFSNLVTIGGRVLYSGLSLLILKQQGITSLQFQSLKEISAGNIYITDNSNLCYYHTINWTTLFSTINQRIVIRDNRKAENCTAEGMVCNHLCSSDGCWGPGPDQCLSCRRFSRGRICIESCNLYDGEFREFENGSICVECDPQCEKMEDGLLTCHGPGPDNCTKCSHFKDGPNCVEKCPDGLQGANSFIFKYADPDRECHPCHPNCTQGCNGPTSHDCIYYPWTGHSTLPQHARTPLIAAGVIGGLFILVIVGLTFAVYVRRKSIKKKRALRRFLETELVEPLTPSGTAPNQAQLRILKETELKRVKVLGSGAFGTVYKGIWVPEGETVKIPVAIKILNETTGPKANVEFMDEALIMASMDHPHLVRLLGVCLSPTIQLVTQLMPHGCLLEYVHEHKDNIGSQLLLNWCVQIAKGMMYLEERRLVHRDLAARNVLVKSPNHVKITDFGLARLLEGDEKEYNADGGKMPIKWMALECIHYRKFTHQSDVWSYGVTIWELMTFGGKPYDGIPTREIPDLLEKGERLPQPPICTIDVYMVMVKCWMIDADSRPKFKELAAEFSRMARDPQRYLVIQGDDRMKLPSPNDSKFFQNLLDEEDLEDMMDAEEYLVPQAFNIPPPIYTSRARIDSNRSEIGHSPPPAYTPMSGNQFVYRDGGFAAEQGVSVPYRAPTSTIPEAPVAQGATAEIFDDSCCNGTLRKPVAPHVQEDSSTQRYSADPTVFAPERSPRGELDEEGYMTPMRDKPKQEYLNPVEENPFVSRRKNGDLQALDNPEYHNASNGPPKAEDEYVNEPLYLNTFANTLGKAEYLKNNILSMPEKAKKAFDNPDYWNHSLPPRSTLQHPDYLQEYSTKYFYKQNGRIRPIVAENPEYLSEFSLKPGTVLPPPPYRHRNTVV", "assay": "Inhibition of ErbB4 (unknown origin) at 100 nM using poly (4:1 Glu, Tyr) as substrate measured after 1 hr by ELISA", "method_in_brief": "as §1"}, "[6]": {"molecular_target": "Receptor tyrosine-protein kinase erbB-2 (Homo sapiens) (UniProt P04626)", "sequence (P04626 whole entry)": "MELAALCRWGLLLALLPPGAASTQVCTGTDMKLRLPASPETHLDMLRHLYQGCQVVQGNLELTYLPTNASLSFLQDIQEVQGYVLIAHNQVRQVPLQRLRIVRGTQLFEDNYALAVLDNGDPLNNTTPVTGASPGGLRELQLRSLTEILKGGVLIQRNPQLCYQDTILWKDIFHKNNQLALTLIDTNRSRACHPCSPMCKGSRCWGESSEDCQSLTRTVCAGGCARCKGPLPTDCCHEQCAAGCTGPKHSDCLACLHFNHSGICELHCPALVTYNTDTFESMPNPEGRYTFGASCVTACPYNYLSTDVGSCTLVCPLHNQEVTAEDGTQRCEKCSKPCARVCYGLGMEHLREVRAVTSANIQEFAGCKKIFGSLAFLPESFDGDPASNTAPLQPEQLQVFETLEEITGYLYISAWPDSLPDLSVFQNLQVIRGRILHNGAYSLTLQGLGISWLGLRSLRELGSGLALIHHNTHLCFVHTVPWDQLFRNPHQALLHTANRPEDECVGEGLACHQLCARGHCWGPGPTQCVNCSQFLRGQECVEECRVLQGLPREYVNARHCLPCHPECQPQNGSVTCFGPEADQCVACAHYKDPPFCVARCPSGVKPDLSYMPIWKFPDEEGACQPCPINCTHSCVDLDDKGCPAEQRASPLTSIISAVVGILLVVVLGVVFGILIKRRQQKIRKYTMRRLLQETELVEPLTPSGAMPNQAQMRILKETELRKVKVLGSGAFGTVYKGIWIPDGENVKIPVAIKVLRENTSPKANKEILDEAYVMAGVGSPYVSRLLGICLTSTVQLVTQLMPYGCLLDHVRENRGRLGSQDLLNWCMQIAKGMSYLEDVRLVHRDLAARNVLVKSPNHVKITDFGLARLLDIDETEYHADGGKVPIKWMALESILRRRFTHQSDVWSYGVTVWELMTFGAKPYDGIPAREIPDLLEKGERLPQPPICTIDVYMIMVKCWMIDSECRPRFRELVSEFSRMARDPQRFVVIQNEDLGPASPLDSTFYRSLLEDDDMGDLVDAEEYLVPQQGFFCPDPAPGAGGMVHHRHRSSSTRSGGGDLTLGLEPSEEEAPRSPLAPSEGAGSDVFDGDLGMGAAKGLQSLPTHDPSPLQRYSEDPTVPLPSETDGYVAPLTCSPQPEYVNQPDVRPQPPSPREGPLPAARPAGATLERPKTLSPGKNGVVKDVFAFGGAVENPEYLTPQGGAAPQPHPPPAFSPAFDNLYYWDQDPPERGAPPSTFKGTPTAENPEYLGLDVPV", "assay": "Inhibition of ErbB2 (unknown origin) at 100 nM using poly (4:1 Glu, Tyr) as substrate measured after 1 hr by ELISA relative to control", "method_in_brief": "as §1"}, "[7]": {"molecular_target": "T2, Tyrosine-protein kinase ITK/TSK (Homo sapiens) (UniProt Q08881)", "T2 sequence (whole entry)": "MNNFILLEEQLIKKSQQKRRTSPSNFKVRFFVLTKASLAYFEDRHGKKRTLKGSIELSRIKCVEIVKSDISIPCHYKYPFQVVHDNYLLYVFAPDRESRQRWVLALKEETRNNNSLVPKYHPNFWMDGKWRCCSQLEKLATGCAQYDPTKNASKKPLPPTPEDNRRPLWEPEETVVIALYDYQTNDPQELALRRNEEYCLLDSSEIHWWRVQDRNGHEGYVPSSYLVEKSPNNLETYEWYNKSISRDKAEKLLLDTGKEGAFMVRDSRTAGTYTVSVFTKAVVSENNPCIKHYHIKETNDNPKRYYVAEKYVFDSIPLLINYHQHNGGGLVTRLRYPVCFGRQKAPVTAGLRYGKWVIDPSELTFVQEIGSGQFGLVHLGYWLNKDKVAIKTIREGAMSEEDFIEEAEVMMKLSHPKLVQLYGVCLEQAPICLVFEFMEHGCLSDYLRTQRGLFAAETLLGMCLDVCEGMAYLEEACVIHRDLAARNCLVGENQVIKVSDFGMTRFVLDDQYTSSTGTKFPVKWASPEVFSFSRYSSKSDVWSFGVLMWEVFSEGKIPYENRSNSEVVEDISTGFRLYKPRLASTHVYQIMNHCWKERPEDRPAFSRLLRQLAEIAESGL", "assay": "Inhibition of ITK (unknown origin) at 100 nM using poly (4:1 Glu, Tyr) as substrate measured after 1 hr by ELISA relative to control", "method_in_brief": "as §1"}, "[8]": {"molecular_target": "Proto-oncogene tyrosine-protein kinase receptor Ret (Homo sapiens) (UniProt P07949)", "assay": "Inhibition of RET (unknown origin) at 100 nM using poly (4:1 Glu, Tyr) as substrate measured after 1 hr by ELISA relative to control", "method_in_brief": "as §1"}, "Homo sapiens": {"species": "Homo sapiens", "assay": "Selectivity ratio of IC50 for EGFR (unknown origin) to IC50 for recombinant human full-length N-terminal His6-tagged BTK expressed in baculovirus infected Sf21insect cells"}},
  "note": "Calls of active or inactive are those of the source. The rule behind the calls is not given here.",
  "data": [
    {"compound": "C=CC(=O)Nc1cccc(-n2c(=O)c(=O)n(C(C)C)c3cnc(Nc4ccc(OCCN(C)C)cc4OC)nc32)c1", "values": [
      {"measurement": "IC50", "setting": "[1]", "result": 31.9, "unit": "nM"}
    ]},
    {"compound": "C=CC(=O)Nc1cccc(-n2c(=O)c(=O)[nH]c3cnc(Nc4ccc(N5CCN(C)CC5)cc4OC)nc32)c1", "values": [
      {"measurement": "IC50", "setting": "[1]", "result": 5.4, "unit": "nM"},
      {"measurement": "IC50", "setting": "Ramos", "result": "> 100000", "unit": "nM"},
      {"measurement": "inhibition", "setting": "[2]", "result": "inactive"},
      {"measurement": "inhibition", "setting": "[3]", "result": "inactive"}
    ]},
    {"compound": "C=CC(=O)Nc1cccc(-n2c(=O)c(=O)n(CC)c3cnc(Nc4ccc(N5CCN(C)CC5)cc4OC)nc32)c1", "values": [
      {"measurement": "IC50", "setting": "[1]", "result": 17.2, "unit": "nM"}
    ]},
    {"compound": "C=CC(=O)Nc1cccc(-n2c(=O)c(=O)n(C(C)C)c3cnc(Nc4ccc(N(C)CCN(C)C)cc4OC)nc32)c1", "values": [
      {"measurement": "IC50", "setting": "[1]", "result": 20.8, "unit": "nM"}
    ]},
    {"compound": "C=CC(=O)Nc1cccc(-n2c(=O)c(=O)n(C(C)C)c3cnc(Nc4ccc(N5CCN(C)CC5)c(OC)c4)nc32)c1", "values": [
      {"measurement": "IC50", "setting": "[1]", "result": 2.4, "unit": "nM"},
      {"measurement": "IC50", "setting": "Ramos", "result": 10100, "unit": "nM"},
      {"measurement": "inhibition", "setting": "[2]", "result": "Active"},
      {"measurement": "inhibition", "setting": "[4]", "result": "Active"},
      {"measurement": "inhibition", "setting": "[5]", "result": "Active"},
      {"measurement": "inhibition", "setting": "[6]", "result": "< 35", "unit": "%"},
      {"measurement": "inhibition", "setting": "[7]", "result": "< 35", "unit": "%"},
      {"measurement": "inhibition", "setting": "[8]", "result": "> 70", "unit": "%"},
      {"measurement": "inhibition", "setting": "[3]", "result": "Active"}
    ]},
    {"compound": "C=CC(=O)Nc1cccc(-n2c(=O)c(=O)n(C(C)C)c3cnc(Nc4ccc(N5CCN(C)CC5)c(C)c4)nc32)c1", "values": [
      {"measurement": "IC50", "setting": "[1]", "result": 1.9, "unit": "nM"},
      {"measurement": "IC50", "setting": "Ramos", "result": 9370, "unit": "nM"},
      {"measurement": "inhibition", "setting": "[2]", "result": "Active"},
      {"measurement": "inhibition", "setting": "[4]", "result": "Active"},
      {"measurement": "inhibition", "setting": "[5]", "result": "Active"},
      {"measurement": "inhibition", "setting": "[6]", "result": "< 35", "unit": "%"},
      {"measurement": "inhibition", "setting": "[7]", "result": "< 35", "unit": "%"},
      {"measurement": "inhibition", "setting": "[8]", "result": "> 70", "unit": "%"},
      {"measurement": "inhibition", "setting": "[3]", "result": "Active"}
    ]},
    {"compound": "C=CC(=O)Nc1cccc(-n2c(=O)c(=O)n(C(C)C)c3cnc(Nc4ccc(N5CCC(N6CCN(C)CC6)CC5)cc4OC)nc32)c1", "values": [
      {"measurement": "IC50", "setting": "[1]", "result": 12.8, "unit": "nM"}
    ]},
    {"compound": "C=CC(=O)N1CCC[C@@H](n2nc(-c3ccc(Oc4ccccc4)cc3)c3c(N)ncnc32)C1", "note": "[IBRUTINIB]", "values": [
      {"measurement": "IC50", "setting": "Ramos", "result": 6180, "unit": "nM"}
    ]},
    {"compound": "C=CC(=O)Nc1cccc(-n2c(=O)c(=O)n(CCC)c3cnc(Nc4ccc(N5CCN(C)CC5)cc4OC)nc32)c1", "values": [
      {"measurement": "IC50", "setting": "[1]", "result": 21.8, "unit": "nM"}
    ]},
    {"compound": "C=CC(=O)Nc1cccc(-n2c(=O)c(=O)n(C)c3cnc(Nc4ccc(N5CCN(C)CC5)cc4OC)nc32)c1", "values": [
      {"measurement": "IC50", "setting": "[1]", "result": 237, "unit": "nM"}
    ]},
    {"compound": "C=CC(=O)Nc1cccc(-n2c(=O)c(=O)n(C(C)C)c3cnc(Nc4ccc(N5CCN(C)CC5)cc4OC)nc32)c1", "values": [
      {"measurement": "IC50", "setting": "[1]", "result": 47.4, "unit": "nM"},
      {"measurement": "inhibition", "setting": "[4]", "result": "Active"},
      {"measurement": "inhibition", "setting": "[5]", "result": "Active"},
      {"measurement": "inhibition", "setting": "[6]", "result": "< 35", "unit": "%"},
      {"measurement": "inhibition", "setting": "[7]", "result": "< 35", "unit": "%"},
      {"measurement": "Ratio IC50", "setting": "Homo sapiens", "result": 23}
    ]}
  ]
}
